The structures appear in SMILES notation.

This is an account of results in BindingDB's records for doi:10.1016/j.ejmech.2011.10.030 (Helwan University, 2011).

For this test, the target named is Beta-lactamase (Pseudomonas aeruginosa, UniProt Q79MP6). Briefly: Competitive inhibition of Pseudomonas aeruginosa metallo-beta-lactamase IMP-1 expressed in Escherichia coli BL21(DE3) using CENTA as substrate by spectrophotometric analysis. Put shortly: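 IMP-1 lacking the first 21 signal-peptide residues, recombinantly expressed and purified, at 2 nM final. Buffer was 50 mM HEPES, 0.1 M NaCl, 100 µM ZnCl2, pH 7.0, with BSA at 20 µg/mL final. CENTA was varied from 5 to 70 µM final at three inhibitor concentrations. […] was read at 405 nm on a plate reader, and data were fitted by non-linear regression.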
Beta-lactamase, sequence (Q79MP6 whole entry): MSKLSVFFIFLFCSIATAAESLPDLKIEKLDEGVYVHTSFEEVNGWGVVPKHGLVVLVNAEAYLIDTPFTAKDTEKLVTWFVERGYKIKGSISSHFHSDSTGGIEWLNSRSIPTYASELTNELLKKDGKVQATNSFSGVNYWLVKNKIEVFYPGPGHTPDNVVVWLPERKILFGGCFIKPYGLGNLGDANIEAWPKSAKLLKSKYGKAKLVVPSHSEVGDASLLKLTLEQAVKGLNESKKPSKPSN

Take `Cc1ccc(-n2c(-c3ccccc3)c(-c3ccccc3)c3c(Cl)ncnc32)cc1`: the Ki worked out at 19 µM.

`Cc1ccc(-n2cc(-c3ccccc3)c3c(Cl)ncnc32)cc1` had a Ki of 33 µM.

`Cc1ccc(-n2c(-c3ccccc3)c(-c3ccccc3)c3c(N/N=C/c4ccccc4)ncnc32)cc1` came in with a Ki of 18 µM.

In turn, `Cc1ccc(-n2c(-c3ccccc3)c(-c3ccccc3)c3c2ncn2c(=S)[nH]nc32)cc1` gave a Ki of 15 µM.

`COc1ccc(-n2c3c(c(-c4ccccc4)c2-c2ccccc2)C(=C(C#N)C#N)NC=N3)cc1` gave a Ki of 29 µM.

The compound `COc1ccc(-n2c(-c3ccccc3)c(-c3ccccc3)c3c(Cl)ncnc32)cc1` yielded a Ki of 12 µM.

The Ki is a measure of affinity in units of concentration, obtained from inhibition or displacement. The low end stands for tighter binding, the high end for weaker binding.
